Screens deposited in PubChem BioAssay by Sanford-Burnham Center for Chemical Genomics.
Most compounds without a hit are left out; they make up all but 4.1% or so of the library.
XBP1 UPR activ: activators of adaptive XBP1 UPR arm, primary screen, cell-based, CHO-XBP1 luciferase reporter, luminescence, uHTS. IRE1-XBP1 UPR activation; percent of tunicamycin response, DMSO as zero. hit rate 0.33% among 330,000. activation, % at 20 µM;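 active = versus positive control, 20 µM dose yields 30% or more activation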;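 also: 100% = tunicamycin at 10 µg/mL and 0% = DMSO only wells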
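Test system: CHO-XBP1 luciferase reporter cells | Buffer or medium: Serum-containing F12 medium, 10% FBS | Schedule: 6 h compound exposure at 37 °C, 5% CO2 | Detection: Steady-Glo luciferase glow luminescence, 10 min after reagent addition | Read-out basis: Activation, % of tunicamycin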
Mdm2 MdmX PPI: inhibitors of human Mdm2-MdmX association, primary screen, cell-based, luminescence, split luciferase, SaOS-2, uHTS; SaOS-2 split-luciferase Mdm2/MdmX complementation; inhibition, % at 8 µM; hit rate 3% among 330,000; AID 485346, 2010;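 active = inhibition of at least 50% at 8 µM in the primary screen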
UBC13 inh: UBC13 polyubiquitin chain formation inhibitors, primary screen, biochemical, TR-FRET, uHTS; inhibition, % at 20 µM; hit rate 0.47% among 330,000; in the data active = inhibition above about 45%, passing the limit was not always enough
Target sequence (P61088 whole entry, looked up): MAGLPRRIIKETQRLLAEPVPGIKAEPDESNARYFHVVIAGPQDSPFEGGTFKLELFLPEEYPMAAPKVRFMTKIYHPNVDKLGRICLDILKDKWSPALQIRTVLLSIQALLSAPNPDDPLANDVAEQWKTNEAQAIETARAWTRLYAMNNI
Apaf-1 inh: inhibitors of human Apaf-1 apoptosome, primary screen, biochemical, DEVD-Rh110 fluorescence, uHTS | inhibition, % at 20 µM | hit rate 0.71% among 330,000 | AID 489030, 2010 | reconstituted apoptosome caspase-3 activity | Apoptotic protease-activating factor 1 (Homo sapiens), O14727; active = inhibition of at least 40% at 20 µM;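 also: plate controls were DMSO wells for no effect and DEVD-CHO caspase inhibitor wells for full effect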
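Assay system – apoptosome proteins · Medium – Hepes buffer, pH 7.5 · Also added – cytochrome c with DEVD-Rh110 · Timing – 30 min compound preincubation, 50 min activation, room temperature · Detection – Rh110 fluorescence, excitation 480 nm, emission 540 nm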
UPR CHOP act: activators of apoptotic CHOP UPR arm, primary screen, cell-based, CHO-CHOP luciferase reporter, luminescence, uHTS. UPR activation; percent of tunicamycin response over DMSO baseline. activation, % at 10 µM. hit rate 0.34% among 330,000. AID 449763, 2010;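 active = at 10 µM dose, activation of 40% or more, normalized to positive control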;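 also: 100% = tunicamycin at 10 µg/mL and 0% = DMSO alone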
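Assay system: CHO-CHOP cells, stable luciferase reporter of PERK-eIF2a-CHOP signalling / Buffer or medium: F12 plus 10% serum / Compound dosing: one dose, 10 µM in 0.5% DMSO / Times: 6 h compound treatment, 37 °C / Technique: luciferase luminescence / Read-out: % reporter activation, DMSO baseline versus tunicamycin full activation / Benchmarks: tunicamycin and DMSO controls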
Mdm2-MdmX conf: Mdm2-MdmX complex disruptors, retested hits, confirmation, luminescence, single concentration; hit rate 55% among 10,000; inhibition, % at 8 µM; Mdm2-MdmX binding, luminescent assay; AID 489028, 2010; shares compounds with Mdm2 MdmX PPI; in the data active = inhibition above about 40%
Full FLuc ctr: full-length luciferase signal inhibition, confirmation, counter-screen for Mdm2/MdmX interaction inhibitor project, cell-based, single concentration, SaOS-2; shares compounds with Mdm2 MdmX PPI; SaOS-2 full-length luciferase counterscreen, luminescence; inhibition, % at 8 µM; hit rate 77% among 6,200; AID 504607, 2011;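 active = mean inhibition at 8 µM reaching about 37%, which flags the compound as non-specific, limit read from the data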;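 also: p53-null SaOS-2 cells with luciferase driven by a doxycycline-inducible promoter; compound on cells about two nights before reading with doxycycline added after day one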
* hit, by the source's call; / = no result shown.

SMILES	XBP1 UPR activ	Mdm2 MdmX PPI	UBC13 inh	Apaf-1 inh	UPR CHOP act	Mdm2-MdmX conf	Full FLuc ctr
Cc1ccc2cc3c(N)c(C(=O)N4CC(=O)Nc5ccccc54)sc3nc2c1	12	64*	-25	12	2	57*	83*
COCCCNC(=O)C(=O)Nc1cc2c3c(c1)CCN3C(=O)CC2	-7	12	-1	0	-1	/	/
Cc1csc(NC(=O)c2cncc(Br)c2)n1	-5	-87	-4	-3	0	/	/
O=C(CCCCl)Nc1c2c(nn1-c1ccccc1)CSC2	3	8	3	1	-1	/	/
COc1ccc(Cl)cc1NC(=O)CN(C)C(=O)c1ccc(N2CCCCCC2)c([N+](=O)[O-])c1	-1	40	-12	18	0	/	/
Cc1cc(C2(c3ccc(O)c(C)c3)C(=O)Nc3ccccc32)ccc1O	1	57*	17	27	1	39	/
Cc1ccc(-n2nc3c([n+]2[O-])CCc2c-3no[n+]2[O-])cc1	-6	53*	7	-3	-1	11	/
CC(C)(C)OC(=O)N1CCC(c2cc(=O)n3[nH]cc(C(=O)Nc4ccc(F)c(Cl)c4)c3n2)CC1	-5	27	-19	36	-2	/	/
CCOc1cc(N2CCOCC2)c(OCC)cc1NC(=O)c1ccc(OCc2c(C)noc2C)c(OC)c1	1	12	-9	6	4	/	/
CCOc1cc(/C=C2/SC(=S)N(CC(=O)O)C2=O)ccc1OC(=O)c1cccs1	-2	-16	-4	-14	0	/	/
COc1ccc(CNC(=O)COC(=O)CN2C(=O)NC3(CCCC3)C2=O)cc1	-1	-1	-18	-1	-2	/	/
O=C(Nc1ccccc1)Nc1nnc(CSCc2ccccc2Cl)s1	-2	85*	10	11	0	47*	66*
C=CCn1c(=O)c2c(nc3n2CCCN3CCc2ccc(OC)c(OC)c2)n(C)c1=O	0	-25	0	15	-1	/	/
COc1ccc(/C=N/n2cnc3c([nH]c4ccc(Br)cc43)c2=O)cc1CN1CCOCC1	-5	57*	31	14	-3	26	/
COC(=O)c1cnc(SCC(=O)c2ccccc2)n1C	-5	-28	2	-5	-1	/	/
Cc1nc(SCc2nc3ccccc3[nH]2)c2oc3cc(Br)ccc3c2n1	14	65*	-18	16	-1	12	/
COc1ccc(OC)c(/C=C/c2ccc3cccc(O)c3n2)c1	22	93*	-15	22	26	38	/
COc1ccccc1OCC(=O)Nc1cc(S(=O)(=O)N2CCOCC2)ccc1N1CCCCC1	-3	5	8	14	9	/	/
C/C(=N\NC(=S)Nc1ccc(F)cc1)c1ccc2c(c1)OCCO2	3	64*	-5	5	7	62*	56*
Cc1ccc(C(=O)NN(C)c2nc3ccccc3nc2C(F)(F)F)cc1	0	70*	-5	-2	0	54*	61*
C/C(=C\c1ccc(C(=O)O)cc1)c1ccc2c(c1)C(C)(C)CCC2(C)C	1	58*	-18	25	-2	52*	44*
Cc1cc(-c2ccc(C)c(S(=O)(=O)NCC3CCN(Cc4ccccc4F)CC3)c2)on1	-2	24	12	13	1	/	/
COc1ccccc1NC(=O)Nc1ccccc1N1CCOCC1	5	-19	0	0	3	/	/
CNC(=O)COc1coc(CN2CCN(C(=O)c3ccco3)CC2)cc1=O	-4	-8	-1	-4	0	/	/
COc1cccc(CNC(=O)C2CCC(=O)N(C3CC3)C2)c1OC (configuration not stated)	-1	1	6	-5	1	/	/
SMILES	XBP1 UPR activ	Mdm2 MdmX PPI	UBC13 inh	Apaf-1 inh	UPR CHOP act	Mdm2-MdmX conf	Full FLuc ctr
CC(C)C(=O)Nc1ccc(NC(=O)c2ccc(COc3ccccc3)cc2)cc1	3	72*	-19	-13	1	23	90*
COc1cccc(/C=N/n2c(N)c(S(=O)(=O)c3cccs3)c3nc4ccccc4nc32)c1OC	9	83*	-8	-5	6	27	/
Cn1nnnc1Sc1ncnc2scc(-c3cccc4c3sc3ccccc34)c12	1	100*	18	27	3	67*	48*
Cc1cc(C(C)(C)C)cc(C)c1Cn1c2[n+](c3ccc(C(F)(F)F)cc31)CCCCC2	0	72*	26	32	1	48*	50*
O=C1/C(=C/c2ccccc2)NC(=S)N1C(c1ccccc1)c1ccccc1	-1	51*	-2	14	-2	59*	61*
Nc1ncnc2c1ncn2[C@H]1C[C@H](O)[C@@H](CO)O1	-2	-13	-3	-5	0	/	/
O=C(CCC1CCCN(Cc2ccc3c(c2)CCO3)C1)NCc1ccc(F)c(F)c1 (configuration not stated)	-1	9	-17	3	-1	/	/
CCN1CCN(c2ccc(S(=O)(=O)N3CCCCC3)cc2NC(=O)/C=C/c2ccc([N+](=O)[O-])cc2)CC1	4	99*	10	36	5	92*	48*
CCCSc1nsc(NC(=O)Nc2ccc(F)cc2F)n1	4	87*	8	-8	10	59*	71*
C#CCOCCOCCOCCNc1nc(N2CCN(C(=O)[C@H](CCCN=C(N)N)n3cc(C(N)[C@@H](C)CC)nn3)CC2)nc(N2CCN(C(=O)[C@H](CC(N)=O)n3cc([C@@H](N)C(C)C)nn3)CC2)n1 (some centres not stated)	3	19	7	12	0	/	/
CC(=O)c1cccc(NC(=O)COC(=O)[C@@H](NC(=O)OCc2ccccc2)C(C)C)c1	-1	19	-11	6	-1	/	/
CN(C)c1ccc(-c2nn3c(-c4ccccc4Cl)nnc3s2)cc1	18	53*	21	13	3	66*	65*
